Measurements reported in ChEMBL document CHEMBL4680189, “Immunosuppressive properties of amino acid and peptide derivatives of mycophenolic acid” (Eur J Med Chem, 2020).
The source made the active and inactive calls. No cut-off for these calls is given here. Where a SMILES comes first, the peptide text is derived from it. [ ]: non-standard residue; d: D form. The star is where a group is joined. Mycophenolyl = COc1c(C)c2c(c(O)c1C/C=C(\C)CCC(=O)*)C(=O)OC2; Arg(NO2) = N=C(NCCC[C@H](N)C(=O)O)N[N+](=O)[O-]

Experiments:
[1] = Immunosuppression-mediated cytotoxicity against anti-CD3/anti-CD28-stimulated human PBMC cells assessed as reduction in cell viability incubated for 72 hrs by MTT assay; assay type: cell-based
Method in brief: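 PBMC from buffy coats of healthy donors, isolated on a Ficoll gradient with erythrocyte lysis. Plated at 50×10^3 cells/well with anti-CD3/anti-CD28, serial compound dilutions, in triplicate. Incubated 72 h, 37 °C, 5% CO2. MTT added for 3 h, formazan dissolved in acidified isopropanol (0.4 N HCl), A570 read. Three donors averaged; IC50 from curve fit.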

Jurkat [2] = assay: Immunosuppression-mediated cytotoxicity against human Jurkat T cells assessed as reduction in cell viability at 1 mg/ml incubated for 48 hrs by MTT assay relative to control; assay type: cell-based
Method in brief: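 Jurkat cells (RPMI-1640, 10% FBS) plated at 50×10^3 cells/well and exposed to 1 mg/mL compound (1 mg in 20 μL DMSO, made up to 1 mL with medium). 48 h at 37 °C, 5% CO2, in triplicate. MTT (5 mg/mL stock) for 3 h, acidified isopropanol, A570. Viability calculated at that concentration.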

Jurkat [3] = assay: Immunosuppression-mediated antiproliferative activity against human Jurkat T cells assessed as inhibition of cell growth incubated for 48 hrs by VPD450 staining based flow cytometry; assay type: functional
Method in brief: (§1)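 Cells stained with VPD450 (2 μL of 1 mM dye per 10-30×10^6 cells in 1 mL PBS, 15 min, 37 °C), washed. PBMC: 50×10^3 cells/well with anti-CD3/anti-CD28, serial compound dilutions, 72 h. Jurkat: 50×10^3 cells/well, 48 h. 37 °C, 5% CO2, triplicate. Dye dilution by flow cytometry; EC50 from curve fit.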

[4] = Immunosuppression-mediated antiproliferative activity against anti-CD3/anti-CD28-stimulated human PBMC cells assessed as inhibition of cell growth incubated for 72 hrs by VPD450 staining based flow cytometry; assay type: functional; method in brief: as §1
[5] = Selectivity index, ratio of IC50 for cytotoxicity against human PBMC by MTT assay to EC50 for antiproliferative activity against human PBMC by VPD450 staining based flow cytometry
Method in brief: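 Ratio of the MTT cytotoxicity IC50 (72 h, stimulated PBMC) to the VPD450 antiproliferative EC50 (72 h, stimulated PBMC), both from fitted concentration-response curves.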

PBMC = assay: Immunosuppression-mediated antiproliferative activity against anti-CD3/anti-CD28-stimulated human PBMC cells assessed as inhibition of cell growth incubated for 72 hrs in presence of GMP by VPD450 staining based flow cytometry; assay type: functional
Method in brief: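 VPD450-stained PBMC, 50×10^3 cells/well, anti-CD3/anti-CD28 stimulation, serial compound dilutions plus GMP at 50 μM in the well. Incubated 72 h at 37 °C, 5% CO2, in triplicate. Proliferation read by flow cytometry as dye dilution and expressed relative to controls.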

Jurkat [6] = assay: Immunosuppression-mediated cytotoxicity against human Jurkat T cells assessed as reduction in cell viability incubated for 48 hrs by MTT assay; assay type: cell-based
Method in brief: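 Jurkat cells in RPMI-1640 with 10% FBS and P/S, 50×10^3 cells/well, exposed in triplicate to serial dilutions from 1 mg/mL (DMSO/medium) for 48 h at 37 °C, 5% CO2. MTT (5 mg/ml) then added for 3 h. Formazan dissolved in 0.4 N HCl–isopropanol, absorbance read at 570 nm. IC50 from curve fitting; viability at 1 mg/mL used where IC50 could not be reached.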

[7] = Selectivity index, ratio of IC50 for cytotoxicity against human Jurkat T cells by MTT assay to EC50 for antiproliferative activity against human Jurkat T cells by VPD450 staining based flow cytometry
Method in brief: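 Jurkat IC50 from the 48 h MTT assay (50×10^3 cells/well, triplicate) divided by Jurkat EC50. […] Cells treated 48 h with serial dilutions, then dye dilution read by flow cytometry and fitted.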

Jurkat [8] = assay: Immunosuppression-mediated antiproliferative activity against human Jurkat T cells assessed as inhibition of cell growth at 1 mg/ml incubated for 48 hrs by VPD450 staining based flow cytometry relative to control; assay type: functional; parameters: scale not given: the % may be the effect or the level left
Method in brief: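 Jurkat cells stained with VPD450 (2 μL of 1 mM dye per 10-30×10^6 cells, 15 min, 37 °C) and plated at 50×10^3 cells/well. Compound added at the top concentration, 1 mg/mL (1 mg dissolved in 20 μL DMSO, made up to 1 mL with medium). 48 h at 37 °C, 5% CO2, in triplicate. Read by flow cytometry; […].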

Row | SMILES | IC50 [1] | Activity (Jurkat [2]) | EC50 (Jurkat [3]) | EC50 [4] | Ratio IC50/EC50 [5] | Activity (PBMC) | IC50 (Jurkat [6]) | Ratio IC50/EC50 [7] | Activity (Jurkat [8])
1 | COC(=O)[C@@H](NC(=O)[C@H](CCCCNC(=O)[C@@H](N)C(C)C)NC(=O)[C@@H]1CCCN1C(=O)[C@H](CCCNC(=N)N[N+](=O)[O-])NC(=O)CC/C(C)=C/Cc1c(O)c2c(c(C)c1OC)COC2=O)[C@@H](C)O (Mycophenolyl-[Arg(NO2)]PK(Val)T-OMe) | 548 µM | 63.35% | 556 µM | 129 µM | 4.3 | inactive | – | – | –
2 | COc1c(C)c2c(c(O)c1C/C=C(\C)CCC(=O)N[C@@H](CCCNC(=N)N[N+](=O)[O-])C(=O)O)C(=O)OC2 | 283 µM | 59.12% | 1190 µM | 132 µM | 2.2 | inactive | – | – | –
3 | COC(=O)[C@@H](CCCNC(=N)N[N+](=O)[O-])NC(=O)CC/C(C)=C/Cc1c(O)c2c(c(C)c1OC)COC2=O | 71 µM | – | 69 µM | 95.6 µM | 0.7 | inactive | 572 µM | 8.2 | –
4 | COC(=O)[C@H](CCCNC(=N)N[N+](=O)[O-])NC(=O)[C@@H]1CCCN1C(=O)[C@H](CCCCNC(=O)CN)NC(=O)[C@@H](NC(=O)CC/C(C)=C/Cc1c(O)c2c(c(C)c1OC)COC2=O)[C@@H](C)O (Mycophenolyl-TK(Gly)P[Arg(NO2)]-OMe) | 628 µM | 53.4% | 1030 µM | 590 µM | 1.1 | – | – | – | –
5 | COc1c(C)c2c(c(O)c1C/C=C(\C)CCC(=O)N[C@H](C(=O)O)[C@@H](C)O)C(=O)OC2 | 82 µM | – | 83 µM | 119 µM | 0.7 | inactive | 43 µM | 0.5 | –
6 | COC(=O)[C@H](CCCNC(=N)N[N+](=O)[O-])NC(=O)[C@@H]1CCCN1C(=O)[C@H](CCCCNC(=O)[C@@H](N)CC(C)C)NC(=O)[C@@H](NC(=O)CC/C(C)=C/Cc1c(O)c2c(c(C)c1OC)COC2=O)[C@@H](C)O (Mycophenolyl-TK(Leu)P[Arg(NO2)]-OMe) | 687 µM | 67.04% | 801 µM | 551 µM | 1.2 | – | – | – | –
7 | COc1c(C)c2c(c(O)c1C/C=C(\C)CCC(=O)O)C(=O)OC2 [MYCOPHENOLIC ACID] | 0.14 µM | – | 0.3 µM | 0.0301 µM | 4.6 | – | 60.6 µM | 228 | –
8 | CC[C@H](C)[C@H](NC(=O)CC/C(C)=C/Cc1c(O)c2c(c(C)c1OC)COC2=O)C(=O)O | 20.9 µM | – | 2.3 µM | 9 µM | 2.3 | inactive | 73.7 µM | 33 | –
9 | COc1c(C)c2c(c(O)c1C/C=C(\C)CCC(=O)N[C@@H](CC(=O)O)C(=O)O)C(=O)OC2 | 50 µM | – | 396 µM | 211 µM | 0.2 | inactive | 540 µM | 1.4 | –
10 | COc1c(C)c2c(c(O)c1C/C=C(\C)CCC(=O)N[C@@H](C(=O)O)[C@H](C)O)C(=O)OC2 | 118 µM | – | 21.4 µM | 122 µM | 1 | inactive | 229 µM | 11 | –
11 | COC(=O)[C@@H](NC(=O)[C@H](CCCCNC(=O)CN)NC(=O)[C@@H]1CCCN1C(=O)[C@H](CCCNC(=N)N[N+](=O)[O-])NC(=O)CC/C(C)=C/Cc1c(O)c2c(c(C)c1OC)COC2=O)[C@@H](C)O (Mycophenolyl-[Arg(NO2)]PK(Gly)T-OMe) | 865 µM | – | – | 566 µM | 1.5 | – | 1100 µM | – | 56.72%
